Results reported in ChEMBL document CHEMBL4387722.

Experiments:
E. coli GroEL/ES [1] = target: T1, E. coli GroEL/ES (Escherichia coli, UniProt P0A6F5); test: Inhibition of Escherichia coli GroEL expressed in Escherichia coliDH5alpha/Escherichia coli GroES expressed in Escherichia coli BL21 (DE3) assessed as reduction in GroEL/GroES-mediated denatured pig heart mitochondrial MDH refolding by measuring MDH enzyme activity using sodium mesoxalate as substrate after 20 to 40 mins by spectrometric analysis
T1 sequence (P0A6F5 whole entry, looked up): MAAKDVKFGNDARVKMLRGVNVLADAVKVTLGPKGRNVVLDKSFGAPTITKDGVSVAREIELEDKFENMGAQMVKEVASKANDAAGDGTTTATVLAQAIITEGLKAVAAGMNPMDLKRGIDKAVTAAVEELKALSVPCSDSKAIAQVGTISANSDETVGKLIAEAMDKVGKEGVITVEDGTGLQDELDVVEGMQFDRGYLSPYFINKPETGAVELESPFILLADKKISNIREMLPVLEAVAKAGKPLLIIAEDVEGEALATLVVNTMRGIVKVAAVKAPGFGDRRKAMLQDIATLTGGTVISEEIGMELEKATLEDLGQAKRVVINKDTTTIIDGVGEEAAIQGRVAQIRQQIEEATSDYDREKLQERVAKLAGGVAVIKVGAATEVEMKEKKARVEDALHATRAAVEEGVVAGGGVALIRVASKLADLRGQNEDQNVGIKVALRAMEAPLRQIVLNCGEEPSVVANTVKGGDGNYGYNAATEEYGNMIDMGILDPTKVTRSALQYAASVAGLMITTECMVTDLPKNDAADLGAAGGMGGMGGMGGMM

[2] = target: T2, Malate dehydrogenase, mitochondrial (Sus scrofa, UniProt P00346); test: Inhibition of refolded pig heart mitochondrial MDH preincubated with Escherichia coli GroEL/GroES for 45 mins using sodium mesoxalate as substrate followed by compound addition and measured after 20 to 30 mins by spectrometric analysis
T2 sequence (P00346 whole entry): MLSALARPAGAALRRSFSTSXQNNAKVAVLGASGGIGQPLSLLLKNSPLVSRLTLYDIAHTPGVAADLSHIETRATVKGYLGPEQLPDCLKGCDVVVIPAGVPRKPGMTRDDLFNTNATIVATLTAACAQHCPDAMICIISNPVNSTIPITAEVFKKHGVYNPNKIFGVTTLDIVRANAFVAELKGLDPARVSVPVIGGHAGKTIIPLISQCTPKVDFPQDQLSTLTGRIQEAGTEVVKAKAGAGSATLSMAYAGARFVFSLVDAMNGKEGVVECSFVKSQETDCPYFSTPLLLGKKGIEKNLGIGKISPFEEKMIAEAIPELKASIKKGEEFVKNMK

[3] = target: T3, Phosphotyrosine protein phosphatase (Mycobacterium tuberculosis, UniProt A0A045ISB3); test: Inhibition of Mycobacterium tuberculosis His-tagged PtpB expressed in Escherichia coli Rosetta 2 (DE3) using pNPP as substrate after 30 mins by spectrophotometric method
T3 sequence (A0A045ISB3 whole entry): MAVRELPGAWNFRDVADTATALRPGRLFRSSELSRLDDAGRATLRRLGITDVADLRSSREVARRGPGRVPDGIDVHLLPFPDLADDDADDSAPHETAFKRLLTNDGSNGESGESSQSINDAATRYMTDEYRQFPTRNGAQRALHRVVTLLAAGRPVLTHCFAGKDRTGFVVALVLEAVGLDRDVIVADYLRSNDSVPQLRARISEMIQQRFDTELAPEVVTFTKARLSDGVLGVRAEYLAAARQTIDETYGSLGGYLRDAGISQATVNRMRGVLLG

[4] = Cytotoxicity against human HEK293 cells assessed as reduction in cell viability after 48 hrs by Alamar blue assay; format: cell-based
Method in brief: (§1)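 Alamar Blue viability read-out. Human liver (THLE-3) and kidney (HEK 293) cells incubated with compound for 48 h. Tested in dose-response to derive CC50.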

[5] = test system: Mycobacterium tuberculosis; test: Antitubercular activity against Mycobacterium tuberculosis H37Rv after 5 days at 200 uM relative to control; format: functional; conditions: 120 h
Method in brief: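 M. tuberculosis grown in liquid culture with compound at a fixed 200 μM for 5 days. Growth inhibition expressed as percent of control.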

[6] = Inhibition of refolded rhodanese (unknown origin) preincubated with Escherichia coli GroEL/GroES for 60 mins by measuring rhodanese enzyme activity followed by compound addition by Fe(SCN)3 dye based spectrometric analysis; set-up: species or system Homo sapiens
HSP60/HSP10 = HSP60/HSP10 (Homo sapiens, UniProt P10809); test: Inhibition of human HSP60 expressed in Escherichia coli Rosetta 2(DE3)/human HSP10 expressed in Escherichia coli Rosetta 2(DE3) pLysS cells assessed as reduction in HSP60/HSP10-mediated denatured pig heart mitochondrial MDH refolding by measuring MDH enzyme activity using sodium mesoxalate as substrate after 40 to 60 mins by spectrometric analysis
Sequence of HSP60/HSP10 (P10809 whole entry): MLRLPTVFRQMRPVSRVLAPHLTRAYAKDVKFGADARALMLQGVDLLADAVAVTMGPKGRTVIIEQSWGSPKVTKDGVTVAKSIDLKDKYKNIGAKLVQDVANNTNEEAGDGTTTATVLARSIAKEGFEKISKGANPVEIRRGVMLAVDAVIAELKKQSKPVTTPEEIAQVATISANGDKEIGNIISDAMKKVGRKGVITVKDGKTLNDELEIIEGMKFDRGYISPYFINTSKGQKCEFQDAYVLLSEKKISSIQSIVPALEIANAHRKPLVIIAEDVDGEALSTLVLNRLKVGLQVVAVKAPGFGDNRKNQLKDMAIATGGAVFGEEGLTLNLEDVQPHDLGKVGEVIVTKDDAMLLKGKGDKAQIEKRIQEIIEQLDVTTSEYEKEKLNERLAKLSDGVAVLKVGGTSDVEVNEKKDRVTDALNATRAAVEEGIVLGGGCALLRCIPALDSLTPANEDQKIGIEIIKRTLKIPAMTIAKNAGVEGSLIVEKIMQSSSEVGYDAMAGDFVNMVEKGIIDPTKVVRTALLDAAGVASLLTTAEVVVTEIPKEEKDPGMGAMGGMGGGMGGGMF
Sequence of HSP60/HSP10 (P61604 whole entry, further chain): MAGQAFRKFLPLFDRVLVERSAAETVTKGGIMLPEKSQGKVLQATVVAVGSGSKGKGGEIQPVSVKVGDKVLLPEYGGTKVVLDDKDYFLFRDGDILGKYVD

[7] = test system: Mycobacterium tuberculosis; test: Antitubercular activity against Mycobacterium tuberculosis H37Rv after 5 days; format: functional, organism-based; conditions: 120 h
[8] = Cytotoxicity against human THLE3 cells assessed as reduction in cell viability after 48 hrs by Alamar blue assay; format: cell-based; method in brief: as §1
[9] = target: T4, Tyrosine-protein phosphatase non-receptor type 2 (Homo sapiens, UniProt P17706); test: Inhibition of human PTPN2 expressed in Escherichia coli Rosetta 2 (DE3) using pNPP as substrate after 45 mins by spectrophotometric method
T4 sequence (P17706 whole entry): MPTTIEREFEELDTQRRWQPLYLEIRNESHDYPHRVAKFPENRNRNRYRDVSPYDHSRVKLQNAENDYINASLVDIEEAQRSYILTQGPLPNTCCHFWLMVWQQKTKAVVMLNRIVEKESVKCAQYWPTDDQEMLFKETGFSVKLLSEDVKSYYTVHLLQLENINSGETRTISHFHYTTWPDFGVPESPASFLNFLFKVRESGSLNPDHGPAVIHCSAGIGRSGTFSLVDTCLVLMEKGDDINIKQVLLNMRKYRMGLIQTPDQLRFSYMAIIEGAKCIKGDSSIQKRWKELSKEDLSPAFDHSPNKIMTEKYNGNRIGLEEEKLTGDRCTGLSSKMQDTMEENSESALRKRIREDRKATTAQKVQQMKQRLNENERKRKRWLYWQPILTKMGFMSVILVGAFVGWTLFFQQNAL

[10] = target: T5, Tyrosine-protein phosphatase non-receptor type 5 (Homo sapiens, UniProt P54829); test: Inhibition of human PTPN5 expressed in Escherichia coli Rosetta 2 (DE3) using pNPP as substrate after 45 mins by spectrophotometric method
T5 sequence (P54829 whole entry): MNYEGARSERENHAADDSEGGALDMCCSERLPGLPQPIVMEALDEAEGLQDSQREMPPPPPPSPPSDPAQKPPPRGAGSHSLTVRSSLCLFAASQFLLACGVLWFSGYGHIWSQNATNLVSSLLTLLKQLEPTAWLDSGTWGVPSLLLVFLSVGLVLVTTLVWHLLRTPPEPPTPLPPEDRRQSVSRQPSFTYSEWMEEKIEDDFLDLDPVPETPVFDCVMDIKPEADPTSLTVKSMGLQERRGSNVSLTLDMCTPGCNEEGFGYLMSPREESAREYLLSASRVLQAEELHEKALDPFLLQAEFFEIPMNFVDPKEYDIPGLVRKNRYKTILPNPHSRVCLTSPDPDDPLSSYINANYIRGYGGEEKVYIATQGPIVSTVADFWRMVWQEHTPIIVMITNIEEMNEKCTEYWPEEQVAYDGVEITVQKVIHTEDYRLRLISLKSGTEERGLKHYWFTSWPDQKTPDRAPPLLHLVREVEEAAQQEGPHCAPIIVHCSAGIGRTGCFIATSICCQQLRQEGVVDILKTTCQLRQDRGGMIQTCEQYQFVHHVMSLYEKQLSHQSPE

[11] = target: T6, Tyrosine-protein phosphatase non-receptor type 1 (Homo sapiens, UniProt P18031); test: Inhibition of human PTPN1 expressed in Escherichia coli Rosetta 2 (DE3) using pNPP as substrate after 45 mins by spectrophotometric method
T6 sequence (P18031 whole entry): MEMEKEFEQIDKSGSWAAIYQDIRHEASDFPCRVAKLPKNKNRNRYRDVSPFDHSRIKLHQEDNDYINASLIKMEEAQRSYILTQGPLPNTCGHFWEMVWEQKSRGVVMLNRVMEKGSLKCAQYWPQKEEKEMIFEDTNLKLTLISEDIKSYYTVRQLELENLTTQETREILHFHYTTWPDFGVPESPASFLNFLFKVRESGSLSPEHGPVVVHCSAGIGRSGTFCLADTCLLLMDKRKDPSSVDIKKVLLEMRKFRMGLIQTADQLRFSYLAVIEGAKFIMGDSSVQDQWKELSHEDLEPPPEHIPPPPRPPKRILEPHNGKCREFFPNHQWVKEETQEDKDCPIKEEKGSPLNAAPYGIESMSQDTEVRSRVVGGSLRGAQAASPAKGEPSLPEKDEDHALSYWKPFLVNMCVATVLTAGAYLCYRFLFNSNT

E. coli GroEL/ES [12] = target: T1, E. coli GroEL/ES; test: Inhibition of Escherichia coli GroEL expressed in Escherichia coli DH5alpha/Escherichia coli GroES expressed in Escherichia coli BL21 (DE3) assessed as reduction in GroEL/GroES-mediated denatured rhodanese refolding by measuring rhodanese enzyme activity after 45 mins by Fe(SCN)3 dye based spectrometric analysis

Row | Structure (SMILES) | IC50 (E. coli GroEL/ES [1]) [µM] | IC50 [2] [µM] | IC50 [3] [µM] | CC50 at 48 h [4] [µM] | inhibition at 200 µM [5] [%] | IC50 [6] [µM] | IC50 (HSP60/HSP10) [µM] | EC50 [7] [µM] | CC50 at 48 h [8] [µM] | IC50 [9] [µM] | IC50 [10] [µM] | IC50 [11] [µM] | IC50 (E. coli GroEL/ES [12]) [µM]
1 | O=S(=O)(Nc1ccc2oc(-c3ccccc3)nc2c1)c1ccccc1 | > 100 | > 63 | 87 | 46 | 76 | > 100 | > 100 | 105 | 33 | 64 | 42 | 77 | 190
2 | O=S(=O)(Nc1ccc(-c2nc3ccccc3o2)cc1)c1ccc(C(F)(F)F)cc1 | 77 | > 63 | 52 | 94 | 78 | > 100 | 50 | 161 | 71 | 38 | 39 | 35 | 159
3 | Cc1ccccc1S(=O)(=O)Nc1ccc(-c2nc3ccccc3o2)cc1 | 76 | > 63 | 38 | > 100 | 58 | > 100 | 85 | 176 | 86 | 50 | 32 | 52 | 111
4 | O=S(=O)(Nc1ccc(-c2nc3ccccc3o2)cc1)c1cccc(F)c1 | 92 | > 63 | 91 | > 100 | 80 | > 100 | 71 | 185 | > 100 | 80 | 54 | 62 | 225
5 | C=Cc1ccc(S(=O)(=O)Nc2ccc(-c3nc4ccccc4o3)cc2)cc1 | 91 | > 63 | 52 | > 100 | 73 | > 100 | > 100 | > 200 | 82 | 33 | 31 | 47 | 165
6 | O=S(=O)(Nc1ccc(-c2nc3ccccc3o2)cc1)c1cccc(C(F)(F)F)c1 | 53 | > 63 | 49 | > 100 | 50 | > 100 | 57 | > 200 | 82 | 48 | 40 | 44 | 170
7 | CCc1ccc(S(=O)(=O)Nc2ccc(-c3nc4ccccc4o3)cc2)cc1 | 91 | > 63 | 46 | 82 | 82 | > 100 | > 100 | 153 | 77 | 36 | 31 | 37 | 172
8 | O=S(=O)(Nc1ccc(-c2nc3ccccc3o2)cc1)c1ccc(Cl)s1 | 53 | > 63 | 32 | > 100 | 70 | > 100 | 31 | 185 | 85 | 72 | 64 | 63 | 156
9 | O=S(=O)(Nc1ccc(-c2nc3ccccc3o2)cc1)c1ccccc1C(F)(F)F | 75 | > 63 | 58 | > 100 | 58 | > 100 | 74 | > 200 | 91 | 61 | 53 | 44 | 166
